Results reported in ChEMBL document CHEMBL2346560, “Structure and function of a potent lipopolysaccharide-binding antimicrobial and anti-inflammatory peptide” (J Med Chem, 2013).
In brackets after ≈: the same amount, converted by molar mass. Activity calls are given as the source filed them. No cut-off for these calls is given here. Bridge positions count the residues as written; N and C are the ends. Peptide text beside a SMILES is read from it.

Columns and labels:
RAW264.7 [1] = test: Antiinflammatory activity in mouse RAW264.7 cells assessed as inhibition of LPS-induced NO production at 10 ug/mL after 24 hrs by spectrophotometric analysis relative to control; type: functional; settings: RAW264.7, 24 h
Method in brief: (§1)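 RAW 264.7 cells (1 × 10^7) in RPMI-1640 with 10% FBS and penicillin/streptomycin were treated with peptide (2.5, 5, 10, 20 µg/mL) with or without LPS (E. coli 055:B5, 100 ng/mL) for 24 h. Medium nitrite was measured with Griess reagent at A540 against a NaNO2 standard curve. Control was LPS alone. Mean ± SEM of three separate experiments.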

Candida albicans [2] = test: Antifungal activity against ampicillin, benzylpencillin-resistant Candida albicans 080227710 after 16 hrs by broth dilution method; type: functional; settings: Candida albicans, 080227710, 16 h
Method in brief: (§2)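 MIC read-out, reported in µg/mL with µM equivalents. Each value is the mean of three independent experiments, each run in duplicate.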

Escherichia coli [3] = test: Antibacterial activity against Escherichia coli ATCC 25922 treated with CaCl2 after 16 hrs by broth dilution method; type: functional; settings: ATCC 25922, 16 h
Method in brief: (§3)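 Salt sensitivity of the MIC. Peptide was tested in water, NaCl, CaCl2, MgCl2 or PBS (Na2HPO4-NaH2PO4, pH 7.4), with every salt at 150 mM. Values are means of three independent experiments, each run in duplicate.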

RAW264.7 [4] = test: Antiinflammatory activity in mouse RAW264.7 cells assessed as inhibition of LPS-induced NO production at 20 ug/mL after 24 hrs by spectrophotometric analysis relative to control; type: functional; settings: RAW264.7, 24 h; method in brief: as §1
RAW264.7 [5] = test: Antiinflammatory activity in mouse RAW264.7 cells assessed as inhibition of LPS-induced MCP1 production at 20 ug/mL after 24 hrs by ELISA relative to control; type: functional; settings: RAW264.7, 24 h
Method in brief: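 RAW 264.7 cells (2 × 10^5) were plated and allowed to adhere. They were given peptide (2.5, 5, 10, 20 µg/mL) with or without LPS (E. coli 055:B5, 20 ng/mL) for 24 h. Supernatant TNF-α, IL-6 and MCP-1 were measured by ELISA at A450. Controls were LPS alone and untreated cells. Mean ± SEM of three separate experiments.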

Escherichia coli [6] = test: Antibacterial activity against Escherichia coli ATCC 25922 assessed as cell swelling after 30 mins by scanning electron microscopic analysis; type: functional, organism-based
Method in brief: (§4)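 E. coli (about 2 × 10^7 CFU/mL) was exposed to peptide at 1 × MIC, 37 °C, 30 min, beside an untreated control. Cells were pelleted, fixed in 2.5% buffered glutaraldehyde (4 °C, 2 h), post-fixed in 1% osmium tetroxide (2 h), dehydrated through graded ethanol, frozen in tert-butyl alcohol and vacuum-dried, then imaged by SEM.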

Pseudomonas aeruginosa [7] = test: Antibacterial activity against Pseudomonas aeruginosa ATCC 27853 treated with NaCl after 16 hrs by broth dilution method; type: functional; settings: ATCC 27853, 16 h; method in brief: as §3
Candida albicans [8] = test: Antifungal activity against Candida albicans ATCC 2002 treated with CaCl2 after 16 hrs by broth dilution method; type: functional; settings: ATCC 2002, 16 h; method in brief: as §3
Bacillus subtilis [9] = test: Antibacterial activity against Bacillus subtilis 6633 treated with MgCl2 after 16 hrs by broth dilution method; type: functional; settings: Bacillus subtilis, 6633, 16 h; method in brief: as §3
Escherichia coli [10] = test: Antibacterial activity against Escherichia coli 08A852 assessed as plasma membrane rupture after 30 mins by scanning electron microscopic analysis; type: functional, organism-based; method in brief: as §4
RAW264.7 [11] = test: Antiinflammatory activity in mouse RAW264.7 cells assessed as inhibition of LPS-induced JNK2 expression at 10 to 20 ug/mL preincubated for 1 hr prior to LPS-challenge measured after 3 hrs by Western blotting analysis; type: functional, cell-based
Method in brief: (§5)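 RAW 264.7 cells (1 × 10^6/well) were serum-starved in RPMI-1640 for 16 h. They were pretreated with peptide (0, 5, 10, 20 µg/mL) for 1 h, then given LPS (E. coli 055:B5, 0 or 100 ng/mL) for 3 h. Cells were washed in ice-cold PBS, and cytoplasmic or nuclear fractions were blotted for TLR4, JNK, NF-κB p65 and β-actin. Control was LPS alone.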

Escherichia coli [12] = test: Antibacterial activity against Escherichia coli ATCC 25922 assessed as plasma membrane rupture after 30 mins by scanning electron microscopic analysis; type: functional, organism-based; method in brief: as §4
[13] = Toxicity in human RBC assessed as induction of hemolysis at 50 ug/mL after 30 mins relative to control; type: cell-based, Erythrocyte; settings: red blood cells (RBC), read-out: Activity
Method in brief: (§6)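 Human red blood cells incubated with peptide. Hemoglobin release read as absorbance at 540 nm and expressed against 1% Triton X-100 as positive control.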

RAW264.7 [14] = test: Antiinflammatory activity in mouse RAW264.7 cells assessed as inhibition of LPS-induced JNK1 expression preincubated for 1 hr prior to LPS-challenge measured after 3 hrs by Western blotting analysis; type: functional, cell-based; method in brief: as §5
Escherichia coli [15] = test: Antibacterial activity against Escherichia coli ATCC 25922 after 16 hrs by broth dilution method; type: functional; settings: ATCC 25922, 16 h; method in brief: as §2
Escherichia coli [16] = test: Bactericidal activity against Escherichia coli ATCC 25922 at MIC after 120 mins by colony counting assay (reference value: 1868.3 CFU); type: functional
Escherichia coli [17] = test: Bactericidal activity against Escherichia coli ATCC 25922 at 10 times MIC after 120 mins by colony counting assay (reference value: 1868.3 CFU); type: functional
Escherichia coli [18] = test: Bactericidal activity against Escherichia coli ATCC 25922 at MIC after 60 mins by colony counting assay (reference value: 296 CFU); type: functional
RAW264.7 [19] = test: Antiinflammatory activity in mouse RAW264.7 cells assessed as inhibition of LPS-induced NFkappaB translocation from cytoplasm to nucleus preincubated for 1 hr prior to LPS-challenge measured after 3 hrs by Western blotting analysis; type: functional, cell-based; method in brief: as §5
RAW264.7 [20] = test: Antiinflammatory activity in mouse RAW264.7 cells assessed as inhibition of LPS-induced JNK2 expression preincubated for 1 hr prior to LPS-challenge measured after 3 hrs by Western blotting analysis; type: functional, cell-based; method in brief: as §5
Bacillus subtilis [21] = test: Antibacterial activity against Bacillus subtilis 6633 treated with CaCl2 after 16 hrs by broth dilution method; type: functional; settings: Bacillus subtilis, 6633, 16 h; method in brief: as §3
RAW264.7 [22] = test: Antiinflammatory activity in mouse RAW264.7 cells assessed as inhibition of LPS-induced TLR4 expression preincubated for 1 hr prior to LPS-challenge measured after 3 hrs by Western blotting analysis; type: functional, cell-based; method in brief: as §5
Pseudomonas aeruginosa [23] = test: Antibacterial activity against Pseudomonas aeruginosa ATCC 27853 treated with water after 16 hrs by broth dilution method; type: functional; settings: ATCC 27853, 16 h; method in brief: as §3
Pseudomonas aeruginosa [24] = test: Antibacterial activity against ampicillin, benzylpencillin-resistant Pseudomonas aeruginosa 08031205 after 16 hrs by broth dilution method; type: functional; settings: Pseudomonas aeruginosa, 08031205, 16 h; method in brief: as §2
Bacillus subtilis [25] = test: Antibacterial activity against Bacillus subtilis 6633 treated with PBS after 16 hrs by broth dilution method; type: functional; settings: Bacillus subtilis, 6633, 16 h; method in brief: as §3
[26] = Toxicity in human RBC assessed as induction of hemolysis at 25 ug/mL after 30 mins relative to control; type: cell-based, Erythrocyte; settings: red blood cells (RBC), read-out: Activity; method in brief: as §6
RAW264.7 [27] = test: Antiinflammatory activity in mouse RAW264.7 cells assessed as inhibition of LPS-induced NFkappaB translocation from cytoplasm to nucleus at 20 ug/mL preincubated for 1 hr prior to LPS-challenge measured after 3 hrs by Western blotting analysis relative to LPS-treated control; type: functional; method in brief: as §5
Staphylococcus aureus = test: Antibacterial activity against Staphylococcus aureus ATCC 2592 treated with MgCl2 after 16 hrs by broth dilution method; type: functional; settings: ATCC 2592, 16 h; method in brief: as §3

SMILES: CC[C@H](C)[C@H](NC(=O)[C@H](Cc1cnc[nH]1)NC(=O)[C@H](CO)NC(=O)[C@@H](NC(=O)[C@@H](NC(=O)[C@@H](NC(=O)[C@@H](NC(=O)[C@H](CCCNC(=N)N)NC(=O)[C@H](CC(C)C)NC(=O)[C@H](CCCCN)NC(=O)[C@H](CCC(=O)O)NC(=O)[C@H](CCCCN)NC(=O)[C@H](CC(C)C)NC(=O)[C@H](CCCCN)NC(=O)[C@@H]1CSSC[C@H](NC(=O)[C@H](CCCCN)NC(=O)[C@@H](N)CCCNC(=N)N)C(=O)N[C@@H](CC(N)=O)C(=O)N[C@@H](Cc2ccccc2)C(=O)N[C@@H](CC(C)C)C(=O)N1)[C@@H](C)O)C(C)C)[C@@H](C)CC)[C@@H](C)O)C(=O)N[C@@H](CC(=O)O)C(=O)N[C@@H](CCCCN)C(=O)N[C@H](C(=O)N[C@@H](CC(C)C)C(=O)N[C@@H](CCCNC(=N)N)C(=O)N1CCC[C@H]1C(=O)N[C@@H](CCC(N)=O)C(=O)NCC(=O)O)C(C)C (H-RKCNFLCKLKEKLRTVITSHIDKVLRPQG-OH; disulfide 3-7)
- inhibition at 10 µg/mL (RAW264.7 [1]): 50%
- MIC (Candida albicans [2]): 5.48 µM (≈ 18.8 µg/mL)
- MIC (Escherichia coli [3]): 2.35 µg/mL (≈ 0.686 µM)
- inhibition at 20 µg/mL (RAW264.7 [4]): 70%
- inhibition at 20 µg/mL (RAW264.7 [5]): 68%
- Activity (Escherichia coli [6]): Active
- MIC (Pseudomonas aeruginosa [7]): 9.38 µg/mL (≈ 2.74 µM)
- MIC (Candida albicans [8]): 2.35 µg/mL (≈ 0.686 µM)
- MIC (Bacillus subtilis [9]): 75 µg/mL (≈ 21.9 µM)
- Activity (Escherichia coli [10]): Active
- inhibition (RAW264.7 [11]): Active
- Activity (Escherichia coli [12]): Active
- hemolysis at 0.5 h, 50 ug/mL [13]: 5.5%
- inhibition (RAW264.7 [14]): Dose-dependent effect
- MIC (Escherichia coli [15]): 1.37 µM (≈ 4.69 µg/mL)
- CFU (Escherichia coli [16]): 0
- CFU (Escherichia coli [17]): 0
- CFU (Escherichia coli [18]): 0
- inhibition (RAW264.7 [19]): Dose-dependent effect
- inhibition (RAW264.7 [20]): Dose-dependent effect
- MIC (Bacillus subtilis [21]): 75 µg/mL (≈ 21.9 µM)
- inhibition (RAW264.7 [22]): Dose-dependent effect
- MIC (Pseudomonas aeruginosa [23]): 18.8 µg/mL (≈ 5.48 µM)
- MIC (Pseudomonas aeruginosa [24]): 2.74 µM (≈ 9.38 µg/mL)
- MIC (Bacillus subtilis [25]): > 100 µg/mL
- hemolysis at 0.5 h, 25 ug/mL [26]: 3.5%
- inhibition at 20 µg/mL (RAW264.7 [27]): 74%
- MIC (Staphylococcus aureus): 9.38 µg/mL (≈ 2.74 µM)
